Measurements taken from ChEMBL document CHEMBL3244336, “Antitumor agents. 1. 1,4-Bis[(aminoalkyl)amino]-9,10-anthracenediones” (J Med Chem, 1979).
The source made the active and inactive calls. No cut-off for these calls is given here.

How the values were obtained:
P388 [1] = experiment: Antitumor activity against mouse P388 cells allografted in mouse assessed as increase of median life span at 200 mg/kg, ip on day 1, 5 and 9 measured up to 60 days relative to control; format: functional; settings: route intraperitoneal
Outline: (§1)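 BDF1 or CDF1 mice inoculated ip with ascitic P388 leukemia cells. Dosing ip on days 1, 5 and 9. Deaths recorded for 60 days; % increase in median life span over controls. "Cures" are survivors/total at 60 days.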

B16 [2] = experiment: Antitumor activity against mouse B16 cells allografted in BDF1 mouse assessed as increase of median life span at 50 mg/kg, ip on day 1 to 9 measured up to 80 days relative to control; format: functional; settings: route intraperitoneal
Outline: (§2)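 BDF1 mice implanted ip with a homogenate from 0.05 g of B16 tumor. Test agent given ip on days 1-9. Deaths recorded for 80 days. Result is % increase in median life span over untreated controls. "Cures" are survivors/total at 80 days.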

B16 [3] = experiment: Antitumor activity against mouse B16 cells allografted in BDF1 mouse assessed as disease cure at 50 mg/kg, ip on day 1 to 9 measured up to 80 days; format: functional, organism-based; design: dose 50 mg/kg
Outline: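 BDF1 mice implanted ip with homogenate from 0.05 g of B16 tumor, then dosed ip on days 1-9. Deaths recorded for 80 days; "cures" scored as survivors/total at 80 days.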

P388 [4] = experiment: Antitumor activity against mouse P388 cells allografted in mouse assessed as disease cure at 200 mg/kg, ip on day 1, 5 and 9 measured up to 60 days; format: functional, organism-based; design: dose 200 mg/kg
Outline: (§3)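 BDF1 or CDF1 mice inoculated ip with ascitic P388 leukemia cells, dosed ip on days 1, 5 and 9. Deaths recorded for 60 days; "cures" taken as number of survivors/total at 60 days.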

B16 [5] = experiment: Antitumor activity against mouse B16 cells allografted in BDF1 mouse assessed as increase of median life span at 12.5 mg/kg, ip on day 1 to 9 measured up to 80 days relative to control; format: functional; settings: route intraperitoneal
P388 [6] = experiment: Antitumor activity against mouse P388 cells allografted in mouse assessed as increase of median life span at 25 mg/kg, ip on day 1, 5 and 9 measured up to 60 days relative to control; format: functional; settings: route intraperitoneal; outline: as §1
P388 [7] = experiment: Antitumor activity against mouse P388 cells allografted in mouse assessed as disease cure at 25 mg/kg, ip on day 1, 5 and 9 measured up to 60 days; format: functional, organism-based; design: dose 25 mg/kg; outline: as §3
P388 [8] = experiment: Antitumor activity against mouse P388 cells allografted in mouse assessed as increase of median life span at 100 mg/kg, ip on day 1, 5 and 9 measured up to 60 days relative to control; format: functional; settings: route intraperitoneal
P388 [9] = experiment: Antitumor activity against mouse P388 cells allografted in mouse assessed as disease cure at 100 mg/kg, ip on day 1, 5 and 9 measured up to 60 days; format: functional, organism-based; design: dose 100 mg/kg
Outline: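 BDF or CDF1 mice injected ip with ascitic leukemia cells, then dosed ip on days 1, 5 and 9. Deaths recorded for 60 days. Read-outs: percent increase in median life span over controls, and "cures" as survivors/total at 60 days.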

B16 [10] = experiment: Antitumor activity against mouse B16 cells allografted in BDF1 mouse assessed as increase of median life span at 6.2 mg/kg, ip on day 1 to 9 measured up to 80 days relative to control; format: functional; settings: route intraperitoneal; outline: as §2
B16 [11] = experiment: Antitumor activity against mouse B16 cells allografted in BDF1 mouse assessed as disease cure at 12.5 mg/kg, ip on day 1 to 9 measured up to 80 days; format: functional, organism-based; design: dose 12.5 mg/kg
Outline: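 BDF1 mice implanted ip with a homogenate from 0.05 g of tumor. Dosed ip on days 1–9, with deaths recorded for 80 days. "Cures" counted as survivors/total at 80 days.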

P388 [12] = experiment: Antitumor activity against mouse P388 cells allografted in mouse assessed as increase of median life span at 50 mg/kg, ip on day 1, 5 and 9 measured up to 60 days relative to control; format: functional; settings: route intraperitoneal; outline: as §1

Compound: CN(CCNc1ccc(NCCN(C)c2ccccc2)c2c1C(=O)c1c(O)ccc(O)c1C2=O)c1ccccc1
- ILS at 200 mg/kg (P388 [1]): 0%
- ILS at 50 mg/kg (B16 [2]): 0%
- Activity (B16 [3]): inactive
- Activity (P388 [4]): inactive

Compound: NCCNc1ccc(NCCN)c2c1C(=O)c1ccccc1C2=O
- ILS at 12.5 mg/kg (B16 [5]): 82%
- ILS at 200 mg/kg (P388 [1]): 145%
- ILS at 50 mg/kg (B16 [2]): 100%
- ILS at 25 mg/kg (P388 [6]): 144%
- Activity (P388 [4]): inactive
- Activity (P388 [7]): inactive

Compound: Nc1ccc(N)c2c1C(=O)c1ccccc1C2=O
- ILS at 100 mg/kg (P388 [8]): 0%
- Activity (P388 [9]): inactive

Compound: CN(C)CCCCNc1ccc(NCCCCN(C)C)c2c1C(=O)c1c(O)ccc(O)c1C2=O
- ILS at 200 mg/kg (P388 [1]): 0%
- ILS at 50 mg/kg (B16 [2]): 0%
- Activity (B16 [3]): inactive
- Activity (P388 [4]): inactive

Compound: CCN(CC)CCNc1ccc(NCCN(CC)CC)c2c1C(=O)c1ccccc1C2=O
- ILS at 200 mg/kg (P388 [1]): 40%
- Activity (P388 [4]): inactive

Compound: CNCCNc1ccc(NCCNC)c2c1C(=O)c1ccccc1C2=O
- ILS at 25 mg/kg (P388 [6]): 144%
- ILS at 6.2 mg/kg (B16 [10]): 114%

Compound: CCN(CC)CCCC(C)Nc1ccc(NC(C)CCCN(CC)CC)c2c1C(=O)c1c(O)ccc(O)c1C2=O (configuration not stated)
- ILS at 100 mg/kg (P388 [8]): 30%
- ILS at 50 mg/kg (B16 [2]): 0%
- Activity (B16 [3]): inactive
- Activity (P388 [9]): inactive

Compound: O=C1c2c(O)ccc(O)c2C(=O)c2c(NCCN3CCCC3)ccc(NCCN3CCCC3)c21
- Activity (B16 [11]): inactive
- ILS at 100 mg/kg (P388 [8]): 118%
- ILS at 12.5 mg/kg (B16 [5]): 58%
- Activity (P388 [9]): inactive

Compound: O=C1c2c(O)ccc(O)c2C(=O)c2c(NCCNCC(O)CO)ccc(NCCNCC(O)CO)c21 (configuration not stated)
- Activity (B16 [11]): inactive
- ILS at 12.5 mg/kg (B16 [5]): 79%
- ILS at 50 mg/kg (P388 [12]): > 422%

Compound: CC(=O)NCCNc1ccc(NCCNC(C)=O)c2c1C(=O)c1c(O)ccc(O)c1C2=O
- ILS at 200 mg/kg (P388 [1]): 0%
- ILS at 50 mg/kg (B16 [2]): 0%
- Activity (B16 [3]): inactive

Compound: O=C1c2c(O)ccc(O)c2C(=O)c2c(NCCNCCNCCO)ccc(NCCNCCNCCO)c21
- ILS at 100 mg/kg (P388 [8]): 73%
- ILS at 50 mg/kg (B16 [2]): 35%
- Activity (B16 [3]): inactive

Compound: CN(C)CCNc1ccc(NCCN(C)C)c2c1C(=O)c1c(O)ccc(O)c1C2=O
- ILS at 12.5 mg/kg (B16 [5]): 70%
- ILS at 50 mg/kg (P388 [12]): 122%

Compound: O=C1c2ccccc2C(=O)c2c(NCCNCCO)ccc(NCCNCCO)c21 [AMETANTRONE]
- ILS at 25 mg/kg (P388 [6]): 154%
- ILS at 6.2 mg/kg (B16 [10]): 129%
- Activity (P388 [7]): inactive

Compound: CC(C)N(CCNc1ccc(NCCN(C(C)C)C(C)C)c2c1C(=O)c1c(O)ccc(O)c1C2=O)C(C)C
- ILS at 200 mg/kg (P388 [1]): 0%
- ILS at 50 mg/kg (B16 [2]): 0%
- Activity (B16 [3]): inactive
- Activity (P388 [4]): inactive

Compound: CN(C)CCCCCNc1ccc(NCCCCCN(C)C)c2c1C(=O)c1c(O)ccc(O)c1C2=O
- ILS at 200 mg/kg (P388 [1]): 0%
- ILS at 50 mg/kg (B16 [2]): 0%
- Activity (B16 [3]): inactive
- Activity (P388 [4]): inactive

Compound: CNCCNCCNc1ccc(NCCNCCNC)c2c1C(=O)c1c(O)ccc(O)c1C2=O
- ILS at 100 mg/kg (P388 [8]): 120%
- ILS at 50 mg/kg (B16 [2]): 122%
- Activity (B16 [3]): inactive

Compound: O=C1c2c(O)ccc(O)c2C(=O)c2c(NCCO)ccc(NCCO)c21
- ILS at 100 mg/kg (P388 [8]): 0%
- Activity (P388 [9]): inactive

Compound: CN(C)CCNc1ccc(NCCN(C)C)c2c1C(=O)c1cc(Cl)c(Cl)cc1C2=O
- ILS at 200 mg/kg (P388 [1]): 0%
- Activity (P388 [4]): inactive
